High-throughput results from PubChem BioAssay.
Hits are enriched below; roughly 2.3% of the tested compounds scored in any of these assays.
TRPC4 potent: positive allosteric modulators of TRPC4, primary screen, cell-based, mouse TRPC4beta, HEK293 mu-opioid, Fluo-4 calcium. Short transient receptor potential channel 4 (Mus musculus), Q9QUQ5. DAMGO EC20, Fluo-4 Ca2+ flux; active compounds read high. B-score at 10 µM. actives 0.42% (n = 310,000);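 active = B-score of calcium response area above 5 SD of library B-scores, with initial fluorescence ratio within 5 SD of library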;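 also: B-score of integrated fluorescence ratio over time as area under calcium response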
TRPC4 block: inhibitors of mouse TRPC4 channel, primary screen, Fluo4 calcium, HEK293 TRPC4beta/mu-opioid cells. actives 0.39% (n = 300,000). Short transient receptor potential channel 4 (Mus musculus), Q9QUQ5. AID 2247, 2010. DAMGO-evoked Fluo4 calcium flux; active compounds read low. B-score at 10 µM;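 active = B-score over 3 SD under the library average, no early fluorescence shift, positive overall ratio signal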
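Material: HEK293 cells with stable TRPC4beta plus mu-opioid receptor expression / Probe or stimulus: DAMGO in two steps, submaximal then maximal / Compound: single concentration per test compound / Technique: kinetic Fluo4 fluorescence imaging of calcium influx / Read-out: per-well B score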
TRPC6 act: mouse TRPC6 channel activators, primary screen, cell-based, HEK293, membrane potential dye | Short transient receptor potential channel 6 (Mus musculus), Q61143 | HEK293-TRPC6 membrane potential dye fluorescence; active compounds read high | B-score at 10 µM | actives 0.13% (n = 310,000) | AID 2550, 2010;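 active = B-score of the integrated fluorescence ratio above library mean plus 3 SD, and starting fluorescence ratio within library mean plus 5 SD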;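 also: higher score means more depolarization so channel activation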
TRPC6 inhibitor: mouse TRPC6 channel inhibitors, primary screen, cell-based, HEK293, membrane potential dye; ACh-evoked depolarization; active compounds read low; AID 2553, 2010; actives 1.1% (n = 310,000); Short transient receptor potential channel 6 (Mus musculus), Q61143; B-score at 10 µM;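 active = B-score under library mean minus 3 SD, initial fluorescence not abnormally high, positive integrated signal ratio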;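 also: B-score derived from integrated fluorescence ratio over the kinetic read; more negative B-score means stronger inhibition of depolarization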
TRPC4 agonist: activators of mouse TRPC4 channel, primary screen, Fluo4 calcium, HEK293 TRPC4beta/mu-opioid cells. Fluo4 calcium fluorescence; active compounds read high. B-score at 10 µM. actives 0.49% (n = 310,000);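 active = B-score above 5 SD of library B-scores, and initial fluorescence ratio not above library mean plus 5 SD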;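 also: positive B-score marks a calcium rise read as TRPC4 activation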
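Technique: kinetic Fluo4 calcium fluorescence; Test system: TRPC4beta and mu-opioid receptor HEK293 stable cells; Measure: B-scored integrated calcium fluorescence ratio; Benchmarks: low control buffer alone, high control maximal DAMGO; Schedule: 45 min room-temperature Fluo4 loading, 110 s read.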
Active calls of the source: *; i = inactive.

SMILES | TRPC4 potent | TRPC4 block | TRPC6 act | TRPC6 inhibitor | TRPC4 agonist
C=CCn1c(SCCOC)nc2c1c(=O)[nH]c(=O)n2C | i | i | i | i | i
Cc1nc(Nc2ccccc2)sc1C(=O)c1ccc(F)cc1 | 11* | i | i | i | i
COn1c(-c2ccc(C)cc2)nc2ncccc21 | i | i | i | i | i
COc1ccc(N(CC(=O)N2CCN(c3ccccc3F)CC2)S(=O)(=O)c2ccc(C)cc2)cc1 | i | i | i | i | i
CN(C)CCCCOc1cccc(Br)c1 | 20* | i | i | i | i
CC(C)(C)c1ccc(-c2nnc3sc(-c4ccccn4)nn23)cc1 | 85* | i | i | i | i
COc1ccccc1C1(CCNC(C)c2cccs2)CCOC(C(C)C)C1 (centres undefined) | i | i | i | i | 77*
Cc1ccc(-c2nc3c(Cl)cc(Cl)cc3c(=O)n2O)cc1 | i | i | i | i | 112*
COc1cccc(CNc2ccc([N+](=O)[O-])cc2C)c1 | i | i | i | i | i
COc1ccc(C(=O)C2CCCN(C3Cc4ccccc4C3)C2)cc1OC (centres undefined) | i | i | i | i | 87*
c1ccc2[nH]c(NCCCN3CCOCC3)nc2c1 | i | i | i | i | i
COc1ccc(NC(=O)CN(C)C(=O)c2ccc(NS(=O)(=O)c3ccc4[nH]c(=O)[nH]c4c3)cc2)cc1 | i | i | i | i | i
CCOC(=O)c1c(NC(=O)c2ccco2)sc2c1CCCCC2 | i | i | i | i | i
O=C(ONC1=NCCCCC1)c1cccc([N+](=O)[O-])c1 | i | i | i | i | i
N#C/C(N)=C(/C#N)N=Cc1cccc(Cl)c1 | 11* | i | i | i | i
COc1ccccc1C(CNc1ncnc2sc(C)c(C)c12)N(C)C (centres undefined) | i | i | i | i | i
c1csc(-c2nc(NCC3CCCO3)c3ccccc3n2)c1 (centres undefined) | i | -8* | i | i | i
S=C(NCc1ccco1)N1CCN(c2cccc(Cl)c2)CC1 | i | -5* | i | i | i
N#CC(C#N)=C(Nc1ccc(F)cc1)SCc1cccc(Br)c1 | i | i | i | i | i
CCOc1cc(OCC)cc(C(=O)NCCCN2CCOCC2)c1 | i | i | i | i | i
O=C1NC(c2ccccc2)=C(c2nc3ccccc3s2)C(c2ccc(F)cc2)N1 (centres undefined) | 11* | i | i | i | i
Cc1ncc(CO)c(CNc2ccc(-c3nc4ccccc4[nH]3)cc2)c1O | i | i | i | i | i
COC(=O)c1sc(-c2ccc(Cl)cc2)cc1NC(=O)c1ccccc1C(=O)O | i | i | i | i | i
O=C(COC(=O)C12CC3CC(CC(C3)C1)C2)Nc1nccs1 | i | i | i | i | i
CCCN(CCC)CCCNC(=O)c1cc2cc3ccc(Cl)cc3nc2o1 | i | i | i | i | 53*
SMILES | TRPC4 potent | TRPC4 block | TRPC6 act | TRPC6 inhibitor | TRPC4 agonist
CCN(CC(=O)NCc1cccs1)C(=O)c1cccc(S(=O)(=O)N2CCc3ccccc32)c1 | i | i | i | i | i
CC(C)OC(=O)c1cccnc1SCC(=O)N(C)c1ccccc1 | i | i | i | i | i
NC(=NCc1ccco1)NC(=O)c1ccc(Cl)cc1 | i | i | i | i | i
CCN(CC)CCNCC1C(=O)O[C@@H]2C[C@@]3(C)CCC[C@H](C)C3=C[C@H]12 (some centres undefined) | 11* | i | i | i | i
CCCc1cc(=O)oc2cc(OCC(=O)Nc3ccc(S(N)(=O)=O)cc3)ccc12 | i | i | i | i | i
CCCCOC(=O)c1ccc(NC(=O)c2ccccc2OC)cc1 | i | i | i | i | i
COc1ccc(C(=O)C2CCCN(Cc3c(O)cccc3OC)C2)cc1OC (centres undefined) | i | i | i | i | i
CCc1nc(NCCc2ccccn2)c2nnn(Cc3ccccc3F)c2n1 | i | i | i | i | 186*
CC1=C[C@@H](C)[C@@H](c2ccccc2)OC1=O | i | i | i | i | 61*
CCc1cc(OCCOCCN(C)C)ccc1Cl | 15* | i | i | i | i
COc1ccc(C(CCNCc2ccc(N(C)C)cc2)c2ccccc2OC)cc1 (centres undefined) | i | i | i | i | 63*
Cc1cc(S(=O)(=O)N2CCC(N3CCCCC3)CC2)ccc1-n1cnnn1 | 33* | i | i | i | i
CCC(=O)N1CCN(c2ccccc2NC(=O)COc2ccc(C(C)C)cc2)CC1 | 11* | i | i | i | i
N#Cc1c(N2CCCCC2)nc(N)c2c(N)nc3c(c12)CC(c1ccccc1)O3 (centres undefined) | i | -9* | i | i | i
CCCCNC(=O)c1sc(=S)n2c1[nH]c(=O)c1ccccc12 | i | i | i | i | 46*
CC(=C1C(=O)c2ccccc2C1=O)N1CCN(C/C=C/c2ccccc2)CC1 | i | i | i | i | 49*
CN(C)C(CNC(=O)c1ccccc1OCc1ccc(Cl)cc1)c1ccco1 (centres undefined) | i | -7* | i | i | i
O=C(NC1CCN(Cc2ccccc2)CC1)c1cccc(S(=O)(=O)Nc2cc(C(F)(F)F)ccc2Cl)c1 | 21* | i | i | i | i
O=C(Nc1ccc2oc(=O)ccc2c1)c1cc2ccccc2o1 | i | i | i | i | i
CC(=O)Nc1ccc(CN2CCCC(C(=O)c3ccc(C(F)(F)F)cc3)C2)cc1 (centres undefined) | i | i | i | i | 234*
